Usually AUC(0-t) stands for exposure summed from dosing to a finite time, without extrapolation to infinity. Read a low AUC(0-t) as low exposure. As usually defined, the EC50 is the midpoint of the concentration-response curve.

The text below walks through data of ChEMBL document CHEMBL4406794, “N-(7-Cyano-6-(4-fluoro-3-(2-(3-(trifluoromethyl)phenyl)acetamido)phenoxy)benzo[d]thiazol-2-yl)cyclopropanecarboxamide (TAK-632) Analogues as Novel Necroptosis Inhibitors by Targeting Receptor-Interacting Protein Kinase 3 (RIPK3): Synthesis, Structure-Activity Relationships, and in Vivo Efficacy” (J Med Chem, 2019).

Activity calls are given as the source filed them. The rule behind the calls is not given here.

In data set [1] the target is Inhibitor of nuclear factor kappa-B kinase subunit alpha (Homo sapiens) (UniProt O15111). In words: Inhibition of wild-type human full length IKK-alpha (M1 to E745 residues) expressed in mammalian expression system assessed as enzyme remaining activity at 1000 nM by Kinomescan method relative to control.
Data set [2] in a line: AUC (0 to t) in Sprague-Dawley rat at 1 mg/kg, iv by LC-tandem mass spectrometry analysis. The format is ADME, organism-based. The note with it: in vivo. In outline: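 Male Sprague-Dawley rats dosed once i.v. at 1 mg/kg or intragastrically at 5 mg/kg. Compound dissolved in 5% DMSO, 10% Tween 80, 75% physiological saline at 0.2 and 1 mg/mL. Blood taken at several time points, plasma spun at 4 °C, stored at -80 °C, assayed by LC/MS/MS. Parameters from individual animals by noncompartmental analysis.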

The target of data set [3] is T1, Receptor-interacting serine/threonine-protein kinase 1 (Homo sapiens, UniProt Q13546).
T1 sequence (Q13546 whole entry): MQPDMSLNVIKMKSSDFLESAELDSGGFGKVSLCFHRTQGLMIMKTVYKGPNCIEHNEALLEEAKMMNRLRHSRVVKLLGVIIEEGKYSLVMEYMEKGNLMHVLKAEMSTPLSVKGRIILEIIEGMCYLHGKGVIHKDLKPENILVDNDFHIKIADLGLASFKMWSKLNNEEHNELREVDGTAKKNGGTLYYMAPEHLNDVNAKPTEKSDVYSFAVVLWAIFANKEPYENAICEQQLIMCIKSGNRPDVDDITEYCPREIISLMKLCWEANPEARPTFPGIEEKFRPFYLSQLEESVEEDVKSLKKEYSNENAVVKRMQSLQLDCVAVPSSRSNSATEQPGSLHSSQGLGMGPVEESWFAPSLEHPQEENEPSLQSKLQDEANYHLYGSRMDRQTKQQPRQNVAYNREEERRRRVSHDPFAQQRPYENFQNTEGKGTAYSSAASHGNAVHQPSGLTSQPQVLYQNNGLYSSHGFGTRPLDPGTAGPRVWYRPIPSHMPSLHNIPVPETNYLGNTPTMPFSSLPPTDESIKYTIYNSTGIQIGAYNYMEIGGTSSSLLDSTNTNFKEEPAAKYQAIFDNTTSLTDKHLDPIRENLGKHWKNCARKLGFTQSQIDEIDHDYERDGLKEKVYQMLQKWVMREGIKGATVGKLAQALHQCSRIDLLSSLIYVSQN
In words: Binding affinity to wild-type human partial length RIPK1 (M1 to K305 residues) expressed in bacterial expression system at 5 uM after 1 hr by quantitative PCR based KINOMEscan assay.

The target of data set [4] is Mitogen-activated protein kinase kinase kinase 4 (Homo sapiens) (UniProt Q9Y6R4). Briefly: Inhibition of wild-type human partial length MAP3K4 (G1319 to E1608 residues) expressed in bacterial expression system assessed as enzyme remaining activity at 1000 nM by Kinomescan method relative to control.
In data set [5] the target is Platelet-derived growth factor receptor beta (Homo sapiens) (UniProt P09619). In words: Inhibition of wild-type human partial length PDGFRB (V582 to Y1009 residues) expressed in bacterial expression system assessed as enzyme remaining activity at 1000 nM by Kinomescan method relative to control.
In data set [6] the target is Receptor-interacting serine/threonine-protein kinase 3 (Homo sapiens, UniProt Q9Y572). Briefly: Inhibition of RIPK3 phosphorylation in human HT-29 cells assessed as reduction in TNFalpha/smac mimetic/Z-VAD-fmk-induced necrosome formation at 1 uM treated prior to TNFalpha/smac mimetic/Z-VAD-fmk stimulation and measured after 4 hrs by immunoprecipitation based assay. The format is cell-based. Put shortly: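 HT-29 cells treated with 1 μM compound or DMSO for 4 h, then lysed in M2 buffer. Lysates immunoprecipitated overnight at 4 °C with anti-RIPK1 (1 μg) on protein A/G agarose. Bound proteins boiled off and resolved on 4–20% SDS gels, then immunoblotted.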

Data set [7] has as its system Mus musculus. In words: Protection against TNFalpha/Z-VAD-fmk-induced C57BL/6J mouse model of systemic inflammatory response syndrome at 25 mg/kg, po administered via gavage 2 hrs prior to Z-VAD-fmk addition for 15 mins followed by TNFalpha stimulation for 1 hr and subsequent Z-VAD-fmk addition meaured up to 50 hrs post TNFalpha stimulation relative to control. It counts as functional. In outline:
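Overnight-fasted C57BL/6 female mice, n=10 per group. Test compound was given by oral gavage 2 h before mTNF-α. z-VAD-fmk (180 µg) was injected ip, then 15 min later mTNF-α in endotoxin-free PBS was injected iv (400 µg/kg). A second z-VAD-fmk dose (70 µg) was given ip 1 h after TNF. Body temperature and survival were followed against vehicle. One-way ANOVA was used.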

Data set [8] concerns the target Inhibitor of nuclear factor kappa-B kinase subunit beta (Homo sapiens) (UniProt O14920). In words: Inhibition of wild-type human full length IKK-beta (M1 to S756 residues) expressed in mammalian expression system assessed as enzyme remaining activity at 1000 nM by Kinomescan method relative to control.
Data set [9] has as its target Dual specificity mitogen-activated protein kinase kinase 2 (Homo sapiens) (UniProt P36507). In words: Inhibition of wild-type human full length MEK2 (M1 to V400 residues) expressed in mammalian expression system assessed as enzyme remaining activity at 1000 nM by Kinomescan method relative to control.
Data set [10] deals with HT-29. Briefly: Anti-necroptotic activity in human HT-29 cells assessed as inhibition of […]/SM-164/Z-VAD-fmk-induced necroptosis measured after 16 hrs by celltiter-glo luminescent cell viability assay. The note with it: HT-29, 16 h.
Data set [11] is described as follows: Toxicity in Sprague-Dawley rat at 1 mg/kg, iv or 5 mg/kg, po. The format is organism-based. The note with it: in vivo.
Data set [12] relates to HT-29. Briefly: Cytoprotection against TNFalpha/cycloheximide/Z-VAD-fmk-induced necroptosis in human HT-29 cells at 3 uM treated prior to TNFalpha/cycloheximide/Z-VAD-fmk stimulation and measured after 12 hrs by cell-Titer Glo luminescent cell viability assay. The format is functional, cell-based. Put shortly: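 HT-29 cells pretreated with compound at 3 μM or DMSO, then given TNF-α 20 ng/mL, cycloheximide 5 μg/mL and z-VAD-fmk 20 μM for 12 h. Viability read by CellTiter-Glo luminescence.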

Data set [13] has as its system L929. Briefly: Cytoprotection against TNFalpha/Z-VAD-fmk-induced necroptosis in mouse L929 cells at 0.01 to 1 uM treated prior to TNFalpha/Z-VAD-fmk stimulation and measured after 4 hrs by cell-Titer Glo luminescent cell viability assay. It counts as functional, cell-based. Put shortly: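 Mouse L929 cells (DMEM, 10% FBS) pretreated with compound at the indicated concentrations, then given mouse TNF-α 20 ng/mL and z-VAD-fmk 20 μM for 4 h. Viability read by CellTiter-Glo luminescence.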

Data set [14] addresses Platelet-derived growth factor receptor alpha (Homo sapiens) (UniProt P16234). In words: Inhibition of wild-type human partial length PDGFRA (V575 to D1002 residues) expressed in mammalian expression system assessed as enzyme remaining activity at 1000 nM by Kinomescan method relative to control.
In data set [15] the target is Fibroblast growth factor receptor 2 (Homo sapiens) (UniProt P21802). In words: Inhibition of wild-type human partial length FGFR2 (D457 to E769 residues) expressed in bacterial expression system assessed as enzyme remaining activity at 1000 nM by Kinomescan method relative to control.
Chain of Fibroblast growth factor receptor 2 (Homo sapiens) (P21802 22-821 limits assumed): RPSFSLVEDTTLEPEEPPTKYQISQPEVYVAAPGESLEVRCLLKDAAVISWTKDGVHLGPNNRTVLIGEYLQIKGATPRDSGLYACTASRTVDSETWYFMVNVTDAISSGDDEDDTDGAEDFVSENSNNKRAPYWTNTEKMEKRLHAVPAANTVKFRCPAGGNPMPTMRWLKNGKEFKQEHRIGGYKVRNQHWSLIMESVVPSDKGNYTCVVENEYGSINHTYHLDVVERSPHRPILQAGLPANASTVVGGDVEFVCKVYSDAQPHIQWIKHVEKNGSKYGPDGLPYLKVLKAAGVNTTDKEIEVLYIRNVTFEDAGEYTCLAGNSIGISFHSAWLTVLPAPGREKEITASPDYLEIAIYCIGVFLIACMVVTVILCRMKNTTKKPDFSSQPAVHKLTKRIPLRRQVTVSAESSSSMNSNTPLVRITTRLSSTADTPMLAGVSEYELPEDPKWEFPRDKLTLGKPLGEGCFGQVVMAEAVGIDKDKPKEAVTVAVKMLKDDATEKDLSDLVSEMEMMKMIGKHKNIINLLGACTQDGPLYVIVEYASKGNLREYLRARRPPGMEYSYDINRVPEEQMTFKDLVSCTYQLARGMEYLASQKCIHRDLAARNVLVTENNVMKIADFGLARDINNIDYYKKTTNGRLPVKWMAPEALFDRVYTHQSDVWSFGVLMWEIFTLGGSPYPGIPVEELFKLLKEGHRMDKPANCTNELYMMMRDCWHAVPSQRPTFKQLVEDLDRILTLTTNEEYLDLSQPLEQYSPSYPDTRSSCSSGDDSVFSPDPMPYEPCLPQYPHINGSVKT

Chain of Receptor-interacting serine/threonine-protein kinase 3 (Q9Y572 whole entry, looked up): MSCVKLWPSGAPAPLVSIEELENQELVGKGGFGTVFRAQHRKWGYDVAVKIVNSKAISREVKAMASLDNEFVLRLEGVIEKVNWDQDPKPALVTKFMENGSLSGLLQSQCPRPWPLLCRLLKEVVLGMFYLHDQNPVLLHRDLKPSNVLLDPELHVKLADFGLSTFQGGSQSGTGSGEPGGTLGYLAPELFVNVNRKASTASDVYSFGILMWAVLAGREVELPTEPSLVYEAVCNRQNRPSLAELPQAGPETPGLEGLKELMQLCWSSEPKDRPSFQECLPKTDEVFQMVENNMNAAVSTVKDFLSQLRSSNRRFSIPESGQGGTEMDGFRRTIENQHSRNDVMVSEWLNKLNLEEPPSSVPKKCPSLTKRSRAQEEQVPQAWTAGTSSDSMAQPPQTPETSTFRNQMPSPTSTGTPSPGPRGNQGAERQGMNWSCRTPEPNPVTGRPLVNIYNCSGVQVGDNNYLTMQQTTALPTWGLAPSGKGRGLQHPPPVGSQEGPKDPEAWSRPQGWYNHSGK
Chain of Dual specificity mitogen-activated protein kinase kinase 2 (Homo sapiens) (P36507 whole entry, the tested form may be a part): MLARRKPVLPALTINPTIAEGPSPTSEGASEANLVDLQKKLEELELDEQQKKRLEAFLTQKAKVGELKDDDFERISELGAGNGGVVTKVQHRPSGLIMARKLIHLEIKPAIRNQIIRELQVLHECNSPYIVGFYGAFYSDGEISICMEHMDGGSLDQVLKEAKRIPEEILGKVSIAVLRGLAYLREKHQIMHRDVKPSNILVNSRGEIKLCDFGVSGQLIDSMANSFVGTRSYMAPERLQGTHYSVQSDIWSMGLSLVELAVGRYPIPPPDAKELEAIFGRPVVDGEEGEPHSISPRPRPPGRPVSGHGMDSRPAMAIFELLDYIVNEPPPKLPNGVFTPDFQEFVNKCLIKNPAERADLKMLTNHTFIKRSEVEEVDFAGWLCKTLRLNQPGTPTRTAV
Chain of Platelet-derived growth factor receptor beta (Homo sapiens) (P09619 whole entry, the tested form may be a part): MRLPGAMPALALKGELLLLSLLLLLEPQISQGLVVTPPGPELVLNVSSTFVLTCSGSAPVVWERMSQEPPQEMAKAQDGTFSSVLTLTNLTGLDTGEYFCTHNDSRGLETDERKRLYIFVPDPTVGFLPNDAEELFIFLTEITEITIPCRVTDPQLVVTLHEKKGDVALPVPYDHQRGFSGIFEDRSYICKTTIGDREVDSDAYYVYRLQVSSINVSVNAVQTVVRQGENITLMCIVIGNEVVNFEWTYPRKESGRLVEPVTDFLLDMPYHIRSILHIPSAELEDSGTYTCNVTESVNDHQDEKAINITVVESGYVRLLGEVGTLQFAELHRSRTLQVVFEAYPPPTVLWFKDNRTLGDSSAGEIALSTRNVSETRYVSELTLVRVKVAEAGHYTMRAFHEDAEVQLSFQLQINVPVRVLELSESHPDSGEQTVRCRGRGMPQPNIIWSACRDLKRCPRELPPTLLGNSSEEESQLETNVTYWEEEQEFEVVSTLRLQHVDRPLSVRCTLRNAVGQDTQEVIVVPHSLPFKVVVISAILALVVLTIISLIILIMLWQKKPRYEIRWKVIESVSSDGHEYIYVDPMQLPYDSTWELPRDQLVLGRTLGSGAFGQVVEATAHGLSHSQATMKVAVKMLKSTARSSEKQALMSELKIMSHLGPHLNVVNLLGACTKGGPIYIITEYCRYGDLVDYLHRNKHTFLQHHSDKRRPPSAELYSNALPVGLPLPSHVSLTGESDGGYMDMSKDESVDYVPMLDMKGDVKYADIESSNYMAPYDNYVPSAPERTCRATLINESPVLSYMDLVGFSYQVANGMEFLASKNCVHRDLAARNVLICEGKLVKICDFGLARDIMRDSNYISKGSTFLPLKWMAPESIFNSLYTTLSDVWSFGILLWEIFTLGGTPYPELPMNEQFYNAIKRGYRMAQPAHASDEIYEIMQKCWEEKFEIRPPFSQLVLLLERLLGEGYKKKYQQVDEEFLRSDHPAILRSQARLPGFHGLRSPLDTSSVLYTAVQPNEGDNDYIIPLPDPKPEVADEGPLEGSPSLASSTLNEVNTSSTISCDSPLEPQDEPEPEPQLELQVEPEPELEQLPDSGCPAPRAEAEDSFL
Chain of Platelet-derived growth factor receptor alpha (Homo sapiens) (P16234 whole entry, the tested form may be a part): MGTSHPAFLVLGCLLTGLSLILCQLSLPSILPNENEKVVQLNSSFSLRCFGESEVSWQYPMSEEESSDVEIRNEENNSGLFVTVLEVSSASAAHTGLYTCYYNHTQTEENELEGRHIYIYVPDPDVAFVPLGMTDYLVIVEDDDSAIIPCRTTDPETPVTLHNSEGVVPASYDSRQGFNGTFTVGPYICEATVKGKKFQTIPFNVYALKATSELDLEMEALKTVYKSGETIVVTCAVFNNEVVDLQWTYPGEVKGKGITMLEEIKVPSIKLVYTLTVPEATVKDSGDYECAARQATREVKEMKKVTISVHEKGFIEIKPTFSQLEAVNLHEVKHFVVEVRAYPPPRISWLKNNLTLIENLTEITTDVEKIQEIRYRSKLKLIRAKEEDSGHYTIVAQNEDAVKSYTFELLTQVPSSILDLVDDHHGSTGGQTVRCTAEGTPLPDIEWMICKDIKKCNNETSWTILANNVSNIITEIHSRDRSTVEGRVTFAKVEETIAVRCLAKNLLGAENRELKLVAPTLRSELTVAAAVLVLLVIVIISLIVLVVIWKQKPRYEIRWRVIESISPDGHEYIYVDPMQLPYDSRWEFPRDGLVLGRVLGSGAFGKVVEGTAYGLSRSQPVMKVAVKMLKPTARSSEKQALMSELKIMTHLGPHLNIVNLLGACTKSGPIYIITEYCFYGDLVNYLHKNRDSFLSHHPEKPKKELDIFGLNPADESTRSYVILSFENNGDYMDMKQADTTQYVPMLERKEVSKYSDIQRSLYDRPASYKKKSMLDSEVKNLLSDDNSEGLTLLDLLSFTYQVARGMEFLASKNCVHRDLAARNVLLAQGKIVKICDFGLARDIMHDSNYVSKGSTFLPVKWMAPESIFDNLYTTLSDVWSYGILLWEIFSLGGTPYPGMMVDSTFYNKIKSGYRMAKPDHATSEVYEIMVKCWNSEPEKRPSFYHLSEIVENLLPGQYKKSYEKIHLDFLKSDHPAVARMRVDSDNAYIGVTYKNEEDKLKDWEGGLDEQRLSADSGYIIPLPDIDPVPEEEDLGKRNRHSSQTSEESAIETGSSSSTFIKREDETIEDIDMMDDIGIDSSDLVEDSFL
Chain of Inhibitor of nuclear factor kappa-B kinase subunit alpha (Homo sapiens) (O15111 whole entry, the tested form may be a part): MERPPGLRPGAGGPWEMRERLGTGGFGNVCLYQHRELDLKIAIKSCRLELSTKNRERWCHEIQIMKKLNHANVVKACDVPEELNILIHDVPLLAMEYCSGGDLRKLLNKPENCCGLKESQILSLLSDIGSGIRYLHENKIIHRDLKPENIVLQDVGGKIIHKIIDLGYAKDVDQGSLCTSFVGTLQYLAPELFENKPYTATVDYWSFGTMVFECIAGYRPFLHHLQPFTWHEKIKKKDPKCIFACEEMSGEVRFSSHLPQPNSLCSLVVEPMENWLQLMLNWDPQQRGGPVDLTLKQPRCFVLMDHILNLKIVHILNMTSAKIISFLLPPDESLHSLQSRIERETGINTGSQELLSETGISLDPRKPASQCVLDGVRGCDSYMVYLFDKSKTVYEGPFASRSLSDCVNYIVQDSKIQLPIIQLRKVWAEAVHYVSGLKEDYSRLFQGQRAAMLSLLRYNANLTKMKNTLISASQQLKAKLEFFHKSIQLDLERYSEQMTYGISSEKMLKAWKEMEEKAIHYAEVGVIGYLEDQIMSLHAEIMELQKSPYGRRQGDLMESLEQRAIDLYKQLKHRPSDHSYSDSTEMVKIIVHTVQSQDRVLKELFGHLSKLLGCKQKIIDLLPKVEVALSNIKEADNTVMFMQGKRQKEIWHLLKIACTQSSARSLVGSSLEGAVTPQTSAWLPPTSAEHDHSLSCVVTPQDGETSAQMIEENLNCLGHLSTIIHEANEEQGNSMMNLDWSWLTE

Take `O=C(Nc1cccc(Br)c1)Nc1cc(Oc2ccc3nc(NC(=O)C4CC4)sc3c2)ccc1F`: the Activity in data set [1] is 100%; in data set [3] it was “Not Active”; in data set [4], 100%; in [5] it was 0%; in [7], 100%; in [8], 97%. Also, the Activity in data set [9] was 83%; in [11], “Non-Toxic”; in data set [14], 5.3%; in data set [15] it was 22%. Moreover, the AUC(0-t) in data set [2] amounted to 5560 ng·h/mL. The inhibition result in data set [6] is “Active”. The concentration for a half-maximal effect (EC50) in [10] worked out at 440 nM. Moreover, the result in [12] and in data set [13] was Active.
